Active and inactive are the calls of the source. The rule behind the calls is not given here.
What was measured:
K562 [1] = test: Induction of apoptosis in human K562 cells assessed as necrotic cells at 2 uM after 48 hrs by annexin V FITC and propidium iodide staining based flow cytometric analysis (reference value: 0.69%); type: functional
HepG2 [2] = test: Induction of cell cycle arrest in human HepG2 cells assessed as accumulation at S phase at 1 uM after 48 hrs by propidium iodide staining based flow cytometric analysis (reference value: 33.22 to 33.58%); type: functional
K562 [3] = test: Induction of apoptosis in human K562 cells assessed as decrease in livin protein expression at 1 uM after 24 hrs by chemiluminescence based apoptosis array method; type: functional, cell-based
Method in brief: (§1)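 K562 cells were treated with 1 test agent for 24 h. Diluted total-cell lysates were applied to a human apoptosis antibody array covering 35 apoptosis-related proteins for 24 h. Unbound protein was washed off, and arrays were probed with a biotinylated detection antibody for 1 h. Relative expression was read from chemiluminescent signal by digital imaging.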

HepG2 [4] = test: Induction of cell cycle arrest in human HepG2 cells assessed as accumulation at S phase at 0.5 uM after 48 hrs by propidium iodide staining based flow cytometric analysis (reference value: 33.22 to 33.58%); type: functional
HepG2 [5] = test: Induction of cell cycle arrest in human HepG2 cells assessed as accumulation at G1 phase at 0.5 uM after 48 hrs by propidium iodide staining based flow cytometric analysis (reference value: 49.46 to 50.3%); type: functional
Method in brief: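 HepG2 cells were treated with 0, 0.50, 1.0 or 2.0 test agent for 48 h. Cells were washed in cold PBS and fixed in 70% ethanol at −20 °C overnight. DNA-content distribution was measured by flow cytometry. Mean ± SD, three independent experiments.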

[6] = Selectivity ratio of IC50 for cytotoxicity against human L02 cells to IC50 for antiproliferative activity against human K562 cells; type: toxicity, cell-based; conditions: read-out: Ratio IC50
HepG2 [7] = test: Induction of cell cycle arrest in human HepG2 cells assessed as accumulation at G2 phase at 2 uM after 48 hrs by propidium iodide staining based flow cytometric analysis (reference value: 16.48 to 16.97%); type: functional
K562 [8] = test: Induction of apoptosis in human K562 cells assessed as necrotic cells at 1 uM after 48 hrs by annexin V FITC and propidium iodide staining based flow cytometric analysis (reference value: 0.69%); type: functional
HepG2 [9] = test: Induction of apoptosis in human HepG2 cells assessed as necrotic cells at 2 uM after 48 hrs by annexin V FITC and propidium iodide staining based flow cytometric analysis (reference value: 0.89%); type: functional
L02 = test: Cytotoxicity against human L02 cells assessed as cell viability after 72 hrs by MTT assay; conditions: L02, 72 h
K562 [10] = test: Induction of apoptosis in human K562 cells assessed as viable cells at 1 uM after 48 hrs by annexin V FITC and propidium iodide staining based flow cytometric analysis (reference value: 96.76%); type: functional; conditions: read-out: Activity
K562 [11] = test: Induction of cell cycle arrest in human K562 cells assessed as accumulation at S phase at 2 uM after 48 hrs by propidium iodide staining based flow cytometric analysis (reference value: 44.73 to 45.96%); type: functional
K562 [12] = test: Induction of apoptosis in human K562 cells assessed as early apoptotic cells at 0.5 uM after 48 hrs by annexin V FITC and propidium iodide staining based flow cytometric analysis (reference value: 2.13%); type: functional
K562 [13] = test: Induction of cell cycle arrest in human K562 cells assessed as accumulation at G2 phase at 0.5 uM after 48 hrs by propidium iodide staining based flow cytometric analysis (reference value: 10.96 to 12.03%); type: functional
K562 [14] = test: Induction of mitochondrial membrane potential loss in human K562 cells after 48 hrs by JC1 staining based flow cytometric analysis; type: functional, cell-based; conditions: dose 0.5-2 µM
Method in brief: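 K562 and HepG2 cells in 6-well plates were exposed for 48 h at 0, 0.50, 1.0 and 2.0 µM, with DMSO vehicle control. After trypsinization, cells were stained with JC-1 (0.5 mg/mL) at 37 °C in darkness for 30 min, then washed with PBS. Membrane potential was read by flow cytometry. Mean ± SD, three independent experiments.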

K562 [15] = test: Induction of apoptosis in human K562 cells assessed as decrease in C-IAP1 protein expression at 1 uM after 24 hrs by chemiluminescence based apoptosis array method; type: functional, cell-based; method in brief: as §1
K562 [16] = test: Induction of apoptosis in human K562 cells assessed as nuclear fragmentation after 24 to 48 hrs by Hoechst 33258 staining based fluorescence microscopic method; type: functional, cell-based; conditions: dose 1-4 µM, time 24-48 hrs
Method in brief: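 K562 cells were exposed to 1.0, 2.0 or 4.0 test agent, with DMSO as vehicle control, for 24 h and 48 h. They were harvested, washed twice in PBS and stained with Hoechst 33258 (0.5 mg/mL in PBS) for 30 min in darkness. Slides were viewed by fluorescence microscopy with a DAPI filter. Three random fields of about 200 nuclei per sample were scored as % apoptotic nuclei. Three independent experiments.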

K562 [17] = test: Induction of cell cycle arrest in human K562 cells assessed as accumulation at G2 phase at 2 uM after 48 hrs by propidium iodide staining based flow cytometric analysis (reference value: 10.96 to 12.03%); type: functional
HepG2 (human) = test: Induction of apoptosis in human HepG2 cells after 48 hrs by annexin V FITC and propidium iodide staining based flow cytometric analysis; conditions: dose 0.5-2 µM
HepG2 [18] = test: Antiproliferative activity against human HepG2 cells assessed as reduction in cell viability after 72 hrs by MTT assay; conditions: HepG2, 72 h
K562 [19] = test: Induction of apoptosis in human K562 cells assessed as early apoptotic cells at 2 uM after 48 hrs by annexin V FITC and propidium iodide staining based flow cytometric analysis (reference value: 2.13%); type: functional
K562 [20] = test: Induction of cell cycle arrest in human K562 cells assessed as accumulation at G2 phase at 1 uM after 48 hrs by propidium iodide staining based flow cytometric analysis (reference value: 10.96 to 12.03%); type: functional
K562 [21] = test: Induction of cell cycle arrest in human K562 cells assessed as accumulation at G1 phase at 0.5 uM after 48 hrs by propidium iodide staining based flow cytometric analysis (reference value: 43.24 to 43.37%); type: functional
K562 [22] = test: Induction of apoptosis in human K562 cells assessed as decrease in XIAP protein expression at 1 uM after 24 hrs by chemiluminescence based apoptosis array method; type: functional, cell-based; method in brief: as §1
K562 [23] = test: Induction of cell cycle arrest in human K562 cells assessed as accumulation at S phase at 0.5 uM after 48 hrs by propidium iodide staining based flow cytometric analysis (reference value: 44.73 to 45.96%); type: functional
HepG2 [24] = test: Induction of apoptosis in human HepG2 cells assessed as viable cells at 2 uM after 48 hrs by annexin V FITC and propidium iodide staining based flow cytometric analysis (reference value: 93.5%); type: functional; conditions: read-out: Activity
B16 = test: Antiproliferative activity against mouse B16 cells assessed as reduction in cell viability after 72 hrs by MTT assay; conditions: B16, 72 h
[25] = Selectivity ratio of IC50 for cytotoxicity against human PBMC cells to IC50 for antiproliferative activity against human K562 cells; type: toxicity, cell-based; conditions: read-out: Ratio IC50

IC50 (HepG2 [18]): 2570 nM
IC50 (B16): 12.9 µM
SMILES: C=C1C(=O)[C@]23[C@H](OC(=O)CCC(=O)OCCCCCCOc4ccc(-c5cc(=S)ss5)cc4)[C@H]1CC[C@H]2[C@@]12CO[C@@]3(O)[C@@H](O)[C@@H]1C(C)(C)CC[C@@H]2OC(C)=O
Activity (K562 [1]): 1.57%
Activity (HepG2 [2]): 27.19%
Activity (K562 [3]): Active
Activity (HepG2 [4]): 31.41%
Activity (HepG2 [5]): 55.35%
selectivity ratio [6]: 20
Activity (HepG2 [7]): 6.6%
Activity (K562 [8]): 1.16%
Activity (HepG2 [9]): 4.42%
IC50 (L02): 17.6 µM
viability at 1 µM (K562 [10]): 79.1%
Activity (K562 [11]): 62.64%
Activity (K562 [12]): 7.1%
Activity (K562 [13]): 11.07%
Activity (K562 [14]): Dose-dependent effect
Activity (K562 [15]): Active
Activity (K562 [16]): Dose-dependent effect
Activity (K562 [17]): 7.39%
Activity (HepG2 (human)): Dose-dependent effect
Activity (K562 [19]): 23.75%
Activity (K562 [20]): 10.32%
Activity (K562 [21]): 38.61%
Activity (K562 [22]): Active
Activity (K562 [23]): 50.32%
viability at 2 µM (HepG2 [24]): 31.5%
selectivity ratio [25]: 20

Reference: ChEMBL document CHEMBL4706489, “Hydrogen sulfide releasing oridonin derivatives induce apoptosis through extrinsic and intrinsic pathways” (Eur J Med Chem, 2020)
